Experimental data: ChEMBL document CHEMBL1156237, “Antiviral activity of benzimidazole derivatives. II. Antiviral activity of 2-phenylbenzimidazole derivatives” (Bioorg Med Chem, 2010)
Calls of active or inactive are those of the source. Unless noted, the calls are words filed in the database; no cut-off is given here.

How the values were obtained:
[1] = Cytotoxicity against BHK cells after 48 to 96 hrs by MTT assay; type: cell-based, Mesocricetus auratus; conditions: hamster
Outline: (§1)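 Cell seeding: MDBK at 6 × 10^5 cells/mL in MEM-E with 10% horse serum and 1 mM Na pyruvate; BHK at 1 × 10^6 cells/mL in MEM-E with 10% FBS. Serial compound dilutions, 37 °C, 5% CO2. Viability of mock-infected cells by MTT after 48–96 h; CC50 is the concentration reducing viability by 50%.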

[2] = system: Human immunodeficiency virus 1; experiment: Antiviral activity against HIV1 3B infected in human MT4 cells assessed as protection from virus-induced cytopathogenicity after 4 days by MTT method; type: functional, organism-based
Outline: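 MT-4 cells, 1 × 10^4/well in RPMI with or without serial compound dilutions, infected with HIV-1 IIIB, 100 CCID50 (m.o.i. 0.01). Protection from virus-induced cytopathogenicity read by MTT.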

[3] = Cytotoxicity against african green monkey Vero cells; type: cell-based; conditions: chlorocebus sabaeus
Outline: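 Vero 76 monolayers exposed to serial compound dilutions, run in parallel on the same 24-well plates as the plaque-reduction assays. CC50 is the concentration reducing viability of mock-infected cells by 50%.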

[4] = system: Respiratory syncytial virus; experiment: Antiviral activity against RSV A2 infected in african green monkey Vero cells after 5 days by plaque reduction assay; type: functional, organism-based
Outline: (§2)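 Plaque reduction assay. Vero 76 cells at 2 × 10^5/well, grown overnight to confluence in D-MEM with 10% FBS. Infected 2 h with 50–100 PFU/well, unadsorbed virus removed. Overlay of D-MEM with 1% inactivated FBS and 0.75% methylcellulose, with or without serial compound dilutions. Incubated at 37 °C for 3 days (HSV-1 KOS, CVB-2 Ohio-1) or 5 days (RSV A2). Fixed and stained with crystal violet in 50% ethanol; plaques counted; EC50 by linear regression.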

Vaccinia virus = experiment: Antiviral activity against Vaccinia virus Elstree-Lister infected in african green monkey Vero cells after 3 days by plaque reduction assay; type: functional, organism-based; conditions: Orthopoxvirus vaccinia
[5] = Cytotoxicity against human MT4 cells after 96 hrs by MTT assay; type: cell-based; conditions: MT4 cells
Outline: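 Exponentially growing MT-4 cells at 1 × 10^5 cells/mL in RPMI-1640 with 10% FCS, exposed to serial compound dilutions at 37 °C, 5% CO2. Viability by MTT after 96 h; CC50 is the concentration reducing viability of mock-infected cells by 50%.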

[6] = system: Bovine viral diarrhea virus 1; experiment: Antiviral activity against Bovine viral diarrhea virus NADL infected in MDBK cells assessed as protection from virus-induced cytopathogenicity after 3 to 4 days by MTT method; type: functional, organism-based, Bovine viral diarrhea virus 1-NADL; conditions: Bovine viral diarrhea virus isolates and strains, MDBK
Outline: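 Cytopathogenicity protection assay. MDBK cells at 3 × 10^4/well, grown overnight to confluence. Infected with BVDV NADL at m.o.i. 0.01 in MEM-E with 0.5% inactivated FBS, 1 mM Na pyruvate and 1% kanamycin. Serial compound dilutions added after 1 h. After 3–4 days at 37 °C, viability read by MTT; EC50 is the concentration giving 50% protection.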

Coxsackievirus B2 = experiment: Antiviral activity against Human coxsackievirus B2 Ohio-1 infected in african green monkey Vero cells after 3 days by plaque reduction assay; type: functional, organism-based, Coxsackievirus B2 (strain Ohio-1); conditions: Enterovirus B, Vero, 72 h; outline: as §2
[7] = system: Mammalian orthoreovirus 1; experiment: Antiviral activity against Reovirus 1 3651 infected in BHK21 cells assessed as protection from virus-induced cytopathogenicity after 3 to 4 days by MTT method; type: functional, organism-based; conditions: for Activity: BHK-21
Poliovirus 1 = experiment: Antiviral activity against Polio virus type1 Sabin strain Chat infected in african green monkey Vero cells after 2 days by plaque reduction assay; type: functional, organism-based, Human poliovirus 1 strain Sabin; conditions: Enterovirus C, 48 h
[8] = Cytotoxicity against MDBK cells after 48 to 96 hrs by MTT assay; type: cell-based, Bos taurus; conditions: cattle, MDBK cells; outline: as §1
Human alphaherpesvirus 1 = experiment: Antiviral activity against HSV1 KOS infected in african green monkey Vero cells after 3 days by plaque reduction assay; type: functional, organism-based; conditions: Human alphaherpesvirus 1, KOS, 72 h; outline: as §2
[9] = system: Vesicular stomatitis virus; experiment: Antiviral activity against VSV Indiana lab infected in african green monkey Vero cells after 2 days by plaque reduction assay; type: functional, organism-based
Yellow fever virus = experiment: Antiviral activity against Yellow fever virus 17D infected in BHK cells assessed as protection from virus-induced cytopathogenicity after 3 to 4 days by MTT method; type: functional, organism-based

In the case of `CC(=O)Nc1ccc(-c2nc3cc(C(F)(F)F)ccc3n2C23CC4CC(CC(C4)C2)C3)cc1`, the CC50 [1] is reported as greater than 100 µM, the Activity [2] is reported as “inactive” and the CC50 [3] is reported as greater than 100 µM. The Activity [4] was “inactive”, the Activity (Vaccinia virus) was “inactive” and the CC50 at 96 h [5] was 28 µM. The EC50 [6] was greater than 82 µM, the EC50 (Coxsackievirus B2) was greater than 100 µM and the Activity [7] was “inactive”. For the same compound, the EC50 (Poliovirus 1) was greater than 100 µM, the CC50 [8] was 82 µM and the EC50 (Human alphaherpesvirus 1) was greater than 100 µM. The Activity [9] was “inactive” and the EC50 (Yellow fever virus) was greater than 100 µM.
With `Cn1c(-c2ccc(NC(=O)CN3CCOCC3)cc2)nc2cc(C(F)(F)F)ccc21` the CC50 [1] was greater than 100 µM, the Activity [2] was “inactive” and the CC50 [3] was greater than 100 µM. For the same compound, the Activity [4] was “inactive”, the Activity (Vaccinia virus) was “inactive” and the CC50 at 96 h [5] was no less than 100 µM. The EC50 [6] was greater than 100 µM, the EC50 (Coxsackievirus B2) was greater than 100 µM and the Activity [7] was “inactive”. The EC50 (Poliovirus 1) was greater than 100 µM, the CC50 [8] was greater than 100 µM and the EC50 (Human alphaherpesvirus 1) was greater than 100 µM. The Activity [9] was “inactive” and the EC50 (Yellow fever virus) was greater than 100 µM.
With `Cn1c(-c2ccc(N)cc2)nc2cc(C(F)(F)F)ccc21` the CC50 [1] was 85 µM, the Activity [2] was “inactive” and the CC50 [3] was greater than 100 µM. The Activity [4] was “inactive”, the Activity (Vaccinia virus) was “inactive” and the CC50 at 96 h [5] was 20 µM. The EC50 [6] was 69 µM, the EC50 (Coxsackievirus B2) was 14 µM and the Activity [7] was “inactive”. It also gave an EC50 (Poliovirus 1) of 20 µM, a CC50 [8] of 74 µM and an EC50 (Human alphaherpesvirus 1) greater than 100 µM. The Activity [9] was “inactive” and the EC50 (Yellow fever virus) was greater than 85 µM.
With `CN1CCN(CC(=O)Nc2ccc(-c3nc4cc(C(F)(F)F)ccc4n3C)cc2)CC1` the CC50 [1] was 16 µM, the Activity [2] was “inactive” and the CC50 [3] was greater than 100 µM. For the same compound, the Activity [4] was “inactive”, the Activity (Vaccinia virus) was “inactive” and the CC50 at 96 h [5] was 22 µM. The EC50 [6] was 15 µM, the EC50 (Coxsackievirus B2) was 19 µM and the Activity [7] was “inactive”. It also gave an EC50 (Poliovirus 1) of 41 µM, a CC50 [8] of 44 µM and an EC50 (Human alphaherpesvirus 1) greater than 100 µM. For the same compound, the Activity [9] was “inactive” and the EC50 (Yellow fever virus) was 7 µM.
In the case of `O=C(CCl)Nc1ccc(-c2nc3cc(C(F)(F)F)ccc3n2C23CC4CC(CC(C4)C2)C3)cc1`, the CC50 [1] is reported as 51 µM, the Activity [2] is reported as “inactive” and the CC50 [3] is reported as greater than 100 µM. The Activity [4] was “inactive”, the Activity (Vaccinia virus) was “inactive” and the CC50 at 96 h [5] was 0.3 µM. For the same compound, the EC50 [6] was greater than 18 µM, the EC50 (Coxsackievirus B2) was greater than 100 µM and the Activity [7] was “inactive”. The EC50 (Poliovirus 1) was greater than 100 µM, the CC50 [8] was 18 µM and the EC50 (Human alphaherpesvirus 1) was greater than 100 µM. The Activity [9] was “inactive” and the EC50 (Yellow fever virus) was greater than 51 µM.
With `Cn1c(-c2ccc(NC(=O)CN3CCSCC3)cc2)nc2cc(C(F)(F)F)ccc21` the CC50 [1] was greater than 100 µM, the Activity [2] was “inactive” and the CC50 [3] was greater than 100 µM. The Activity [4] was “inactive”, the Activity (Vaccinia virus) was “inactive” and the CC50 at 96 h [5] was 10 µM. The EC50 [6] was 8 µM, the EC50 (Coxsackievirus B2) was 22 µM and the Activity [7] was “inactive”. The EC50 (Poliovirus 1) was greater than 100 µM, the CC50 [8] was greater than 100 µM and the EC50 (Human alphaherpesvirus 1) was greater than 100 µM. For the same compound, the Activity [9] was “inactive” and the EC50 (Yellow fever virus) was 46 µM.
In the case of `Nc1ccc(-c2nc3ccccc3[nH]2)cc1`, the CC50 [1] is reported as greater than 100 µM, the Activity [2] is reported as “inactive” and the CC50 [3] is reported as greater than 100 µM. The CC50 at 96 h [5] was 81 µM, the EC50 [6] was 16 µM and the EC50 (Coxsackievirus B2) was 19 µM. It also gave an EC50 ([7]; Mammalian orthoreovirus 1, 3651, BHK-21) of 85 µM, an EC50 (Poliovirus 1) greater than 100 µM and a CC50 [8] greater than 100 µM. For the same compound, the EC50 (Human alphaherpesvirus 1) was greater than 100 µM, the Activity [9] was “inactive” and the EC50 (Yellow fever virus) was greater than 100 µM.
For `CCC(=O)Nc1ccc(-c2nc3cc(C(F)(F)F)ccc3n2C23CC4CC(CC(C4)C2)C3)cc1`, the CC50 [1] was greater than 100 µM, the Activity [2] was “inactive” and the CC50 [3] was greater than 100 µM. The Activity [4] was “inactive”, the Activity (Vaccinia virus) was “inactive” and the CC50 at 96 h [5] was 86 µM. The EC50 [6] was greater than 100 µM, the EC50 (Coxsackievirus B2) was greater than 100 µM and the Activity [7] was “inactive”. It also gave an EC50 (Poliovirus 1) greater than 100 µM, a CC50 [8] greater than 100 µM and an EC50 (Human alphaherpesvirus 1) greater than 100 µM. The Activity [9] was “inactive” and the EC50 (Yellow fever virus) was greater than 100 µM.
